Assay results taken from ChEMBL document CHEMBL2434915, “2-(2-Hydrazinyl)thiazole derivatives: design, synthesis and in vitro antimycobacterial studies” (Eur J Med Chem, 2013).
≈ marks a conversion by molar mass, not a printed value.

What was measured:
[1] = system: Mycobacterium tuberculosis; test: Antimycobacterial activity against Mycobacterium tuberculosis H37Rv after 5 days by broth microdilution method; format: functional; conditions: 120 h
How it was run: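 Twofold DMSO dilutions (final 100 to 0.19, units as printed unclear) in Middlebrook 7H9 with 0.2% glycerol, 0.05% Tween 80 and 10% ADC; inoculum 3-7 x 10⁵ CFU/ml; 37°C for 5 days. Resazurin/Tween 80 then added, 24 h more at 37°C; A575/A610 read. MIC = lowest concentration giving 80% inhibition versus medium-only (100%) and drug-free culture (0%) controls; isoniazid reference.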

A549 = test: Cytotoxicity against human A549 cells after 48 hrs by MTT assay; format: cell-based
How it was run: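 A549 human lung carcinoma type II epithelial cells kept in RPMI-1640 with 5% FBS, penicillin/streptomycin and 2 mM L-glutamine at 37 °C, 5% CO2. Seeded at 3 × 10³ cells/well and left overnight. Exposed to compounds at various concentrations for 48 h. After a PBS wash, MTT (5 mg/ml) was added for 4 h at 37 °C. Formazan dissolved in DMSO, read at 540 nm. IC50 from survival plots; mean ±SE, n=5.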

SMILES | MIC [1] | IC50 (A549)
CCOC(=O)c1sc(N/N=C/c2ccc(OC)c(OC)c2)nc1C | > 200 µM | 
CCOC(=O)c1sc(N/N=C/c2ccco2)nc1C | 200 µM (≈ 55.9 µg/mL) | 
CCOC(=O)c1sc(N/N=C/c2ccccc2)nc1C | > 200 µM | 
CCOC(=O)c1sc(N/N=C/c2ccc([N+](=O)[O-])cc2)nc1C | 200 µM (≈ 66.9 µg/mL) | 
CCOC(=O)c1sc(N/N=C/c2cccc(Br)c2)nc1C | > 200 µM | 
CC(=O)c1sc(N/N=C(\C)c2cccs2)nc1C | 200 µM (≈ 55.9 µg/mL) | 
CCOC(=O)c1sc(N/N=C/c2ccccc2[N+](=O)[O-])nc1C | > 200 µM | 
CCOC(=O)c1sc(N/N=C/c2ccc(OC)c(O)c2)nc1C | > 200 µM | 
CC(=O)c1sc(N/N=C/c2cccc3c2OCO3)nc1C | > 200 µM | 
CCOC(=O)c1sc(N/N=C(\C)c2ccccc2)nc1C | > 200 µM | 150 µg/mL (≈ 494 µM)
CCOC(=O)Cc1csc(N/N=C(\C)c2cccnc2)n1 | 200 µM (≈ 60.9 µg/mL) | 
CCOC(=O)c1sc(N/N=C/c2c[nH]c3ccccc23)nc1C | 200 µM (≈ 65.7 µg/mL) | 
CCOC(=O)c1sc(N/N=C/c2ccc(Cl)cc2)nc1C | > 200 µM | 
CCOC(=O)c1sc(N/N=C/c2ccccc2O)nc1C | 25 µM (≈ 7.63 µg/mL) | 
CCOC(=O)c1sc(N/N=C/c2ccc(O)c(OC)c2)nc1C | > 200 µM | 
CCOC(=O)c1sc(N/N=C(\C)c2cccnc2)nc1C | > 200 µM | 
CCOC(=O)c1sc(N/N=C/c2ccc3c(c2)OCO3)nc1C | > 200 µM | 
CCOC(=O)c1sc(N/N=C/c2ccccc2Cl)nc1C | > 200 µM | 
CC(=O)c1sc(N/N=C/c2c[nH]c3ccccc23)nc1C | > 200 µM | 

SMILES | MIC [1] | IC50 (A549)
CC(=O)c1sc(N/N=C/c2ccco2)nc1C | 200 µM (≈ 49.9 µg/mL) | 
CCOC(=O)c1sc(N/N=C/c2ccc(O)c(OCC)c2)nc1C | > 200 µM | 
CCOC(=O)c1sc(N/N=C/c2ccc(N(C)C)cc2)nc1C | 200 µM (≈ 66.5 µg/mL) | 
CCOC(=O)c1sc(N/N=C/c2ccc(O)cc2)nc1C | > 200 µM | 
CCOC(=O)c1sc(N/N=C/c2ccc(C)cc2)nc1C | > 200 µM | 
CC(=O)c1sc(N/N=C(\C)c2ccccn2)nc1C | 100 µM (≈ 27.4 µg/mL) | 50 µg/mL (≈ 182 µM)
CCOC(=O)c1sc(N/N=C/c2cc(OC)c(OC)c(OC)c2)nc1C | > 200 µM | 
CCOC(=O)Cc1csc(N/N=C(\C)c2ccccn2)n1 | 200 µM (≈ 60.9 µg/mL) | 200 µg/mL (≈ 657 µM)
NNC(=O)c1ccncc1 [ISONIAZID] | 0.45 µM (≈ 0.0617 µg/mL) | 
CCOC(=O)c1sc(N/N=C/c2ccc(OC)cc2)nc1C | > 200 µM | 
CCOC(=O)c1sc(N/N=C/c2ccc(Cl)cc2Cl)nc1C | > 200 µM | 
CCOC(=O)c1sc(N/N=C(\C)c2cccs2)nc1C | 100 µM (≈ 30.9 µg/mL) | 
CC(=O)c1sc(N/N=C/c2ccc(Cl)cc2Cl)nc1C | > 200 µM | 
CCOC(=O)c1sc(N/N=C(\C)c2ccccn2)nc1C | 12.5 µM (≈ 3.8 µg/mL) | 140 µg/mL (≈ 460 µM)
COc1cc(/C=N/Nc2nc(C)c(C(C)=O)s2)cc(OC)c1OC | > 200 µM | 
CCOC(=O)c1sc(N/N=C(\C)c2ccc(F)cc2)nc1C | 200 µM (≈ 64.3 µg/mL) | 
CCOC(=O)c1sc(N/N=C(\C)c2cccc(Cl)c2)nc1C | > 200 µM | 
CCOC(=O)c1sc(N/N=C/c2cccc(O)c2)nc1C | > 200 µM | 
CCOC(=O)c1sc(N/N=C(\C)c2ccncc2)nc1C | 200 µM (≈ 60.9 µg/mL) | 
